{
  "source": "paper PMC3717159",
  "about": "(Investigational New Drugs, 2012)",
  "key": {"Pharmacokinetics in mice": {"test": "Pharmacokinetics in mice", "conditions": "mouse, in vivo, oral"}, "MV4-11 cells": {"system": "MV4-11 cells", "test": "In vitro anti-proliferative activity for MV4-11 cells", "assay_type": "cell-based", "conditions": "Homo sapiens, MV4-11, read-out: in vitro anti-proliferative activity IC50"}, "DU145 cells": {"system": "DU145 cells", "test": "HGF induced cell scattering assay", "assay_type": "cell-based", "conditions": "0.01–10 μM, HGF 20 ng/ml, 48 h, colony counts", "how_it_was_run": "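DU145 cells (2 × 10^3/well) were plated on poly-D-lysine and given test compound (0.4 % DMSO), then immediately human HGF (20 ng/ml). After 48 h at 37 °C, cells were fixed in 2 % formaldehyde and stained with Alexa488-phalloidin plus propidium iodide. Colonies (≥ 4 cells) were counted by laser-scanning microplate cytometry.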"}, "U-87MG xenograft": {"system": "U-87MG xenograft", "test": "Anti-tumor growth activity, xenograft model", "assay_type": "in vivo, mouse", "conditions": "MET autocrine model, oral", "how_it_was_run": "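U-87MG xenografts were grown in nude mice. Test compound in 10 % acacia was given orally twice daily, either continuously or intermittently. The 5/2 schedule (5 dosing days, 2 off) ran for 4 cycles; the 9/5 schedule (9 dosing days, 5 off) ran for 2 cycles. Tumour growth was compared with vehicle controls.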"}, "human MET kinase domain [1]": {"molecular_target": "T1, human MET kinase domain (Homo sapiens, UniProt P08581)", "T1 sequence (P08581 1078-1345 limits assumed)": "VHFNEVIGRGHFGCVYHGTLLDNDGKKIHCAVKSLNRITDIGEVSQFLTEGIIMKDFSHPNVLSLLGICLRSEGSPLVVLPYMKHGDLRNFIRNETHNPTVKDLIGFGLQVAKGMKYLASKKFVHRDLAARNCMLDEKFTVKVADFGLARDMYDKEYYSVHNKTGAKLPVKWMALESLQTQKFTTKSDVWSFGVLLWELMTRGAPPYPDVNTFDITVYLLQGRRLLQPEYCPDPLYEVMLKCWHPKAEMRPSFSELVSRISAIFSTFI", "test": "MET kinase radiometric filter-binding assay", "assay_type": "biochemical", "conditions": "versus ATP"}, "H1993 xenograft": {"system": "H1993 xenograft", "test": "Anti-tumor growth activity, xenograft model", "assay_type": "in vivo, mouse", "conditions": "H1993, co-express MET and MST1R, oral", "how_it_was_run": "(§1)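 Xenografts were grown in athymic or CD-1 nude mice. Test compound was formulated in 10 % acacia and given orally twice daily without interruption. Tumour growth was compared with a vehicle-treated control group.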"}, "KP4 xenograft": {"system": "KP4 xenograft", "test": "Anti-tumor growth activity, xenograft model", "assay_type": "in vivo, mouse", "conditions": "KP4, MET autocrine model, oral", "how_it_was_run": "as §1"}, "LTK": {"molecular_target": "LTK (Homo sapiens, UniProt P29376)", "sequence (P29376 17-864)": "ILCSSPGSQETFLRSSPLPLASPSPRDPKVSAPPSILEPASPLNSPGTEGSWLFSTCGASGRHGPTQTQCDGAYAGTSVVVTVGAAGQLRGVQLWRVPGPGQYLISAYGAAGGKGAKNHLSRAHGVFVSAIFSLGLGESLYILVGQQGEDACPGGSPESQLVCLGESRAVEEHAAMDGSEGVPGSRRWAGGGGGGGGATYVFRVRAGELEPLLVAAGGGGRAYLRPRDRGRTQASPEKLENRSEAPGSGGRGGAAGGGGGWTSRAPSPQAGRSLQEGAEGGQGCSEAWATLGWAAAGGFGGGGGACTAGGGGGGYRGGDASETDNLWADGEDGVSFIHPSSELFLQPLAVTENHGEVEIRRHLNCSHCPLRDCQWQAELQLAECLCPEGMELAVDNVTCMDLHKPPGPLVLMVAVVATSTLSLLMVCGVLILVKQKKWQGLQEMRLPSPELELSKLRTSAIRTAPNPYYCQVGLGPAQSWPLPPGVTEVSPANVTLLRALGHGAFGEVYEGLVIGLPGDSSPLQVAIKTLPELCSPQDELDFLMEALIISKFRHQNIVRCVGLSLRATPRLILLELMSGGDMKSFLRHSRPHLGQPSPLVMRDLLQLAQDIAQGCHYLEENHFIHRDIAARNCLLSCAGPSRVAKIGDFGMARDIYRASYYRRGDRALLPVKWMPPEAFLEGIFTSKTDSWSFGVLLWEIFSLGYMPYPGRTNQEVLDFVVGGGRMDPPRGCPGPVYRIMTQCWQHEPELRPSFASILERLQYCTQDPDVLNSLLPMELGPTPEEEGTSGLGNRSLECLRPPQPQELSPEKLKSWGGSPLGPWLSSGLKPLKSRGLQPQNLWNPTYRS", "test": "Biochemical screening against 442 kinases"}, "H1299 orthotopic model": {"system": "H1299 orthotopic model", "test": "Anti-tumor growth activity, orthotopic model of NSCLC", "assay_type": "in vivo, mouse", "conditions": "AXL over-expression, oral", "how_it_was_run": "(§2)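 Nude mice (athymic or CD-1) carried H1299 orthotopic tumours or MV4-11 xenografts. Test compound was formulated in 10 % acacia and given orally.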"}, "H441 xenograft": {"system": "H441 xenograft", "test": "Anti-tumor growth activity, xenograft model", "assay_type": "in vivo, mouse", "conditions": "H441, MET over-expression, oral", "how_it_was_run": "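H441 xenografts were grown in nude mice. Test compound in 10 % acacia was given orally twice daily, either continuously or on intermittent schedules. The 5/2 schedule (5 dosing days, 2 drug-free days) ran for 6 cycles; the 9/5 schedule (9 dosing days, 5 drug-free days) ran for 3 cycles. Tumour growth was compared with vehicle controls.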"}, "[2]": {"molecular_target": "MET phosphorylation in S114 xenograft tumors (Homo sapiens, UniProt P08581)", "sequence (P08581 25-1390)": "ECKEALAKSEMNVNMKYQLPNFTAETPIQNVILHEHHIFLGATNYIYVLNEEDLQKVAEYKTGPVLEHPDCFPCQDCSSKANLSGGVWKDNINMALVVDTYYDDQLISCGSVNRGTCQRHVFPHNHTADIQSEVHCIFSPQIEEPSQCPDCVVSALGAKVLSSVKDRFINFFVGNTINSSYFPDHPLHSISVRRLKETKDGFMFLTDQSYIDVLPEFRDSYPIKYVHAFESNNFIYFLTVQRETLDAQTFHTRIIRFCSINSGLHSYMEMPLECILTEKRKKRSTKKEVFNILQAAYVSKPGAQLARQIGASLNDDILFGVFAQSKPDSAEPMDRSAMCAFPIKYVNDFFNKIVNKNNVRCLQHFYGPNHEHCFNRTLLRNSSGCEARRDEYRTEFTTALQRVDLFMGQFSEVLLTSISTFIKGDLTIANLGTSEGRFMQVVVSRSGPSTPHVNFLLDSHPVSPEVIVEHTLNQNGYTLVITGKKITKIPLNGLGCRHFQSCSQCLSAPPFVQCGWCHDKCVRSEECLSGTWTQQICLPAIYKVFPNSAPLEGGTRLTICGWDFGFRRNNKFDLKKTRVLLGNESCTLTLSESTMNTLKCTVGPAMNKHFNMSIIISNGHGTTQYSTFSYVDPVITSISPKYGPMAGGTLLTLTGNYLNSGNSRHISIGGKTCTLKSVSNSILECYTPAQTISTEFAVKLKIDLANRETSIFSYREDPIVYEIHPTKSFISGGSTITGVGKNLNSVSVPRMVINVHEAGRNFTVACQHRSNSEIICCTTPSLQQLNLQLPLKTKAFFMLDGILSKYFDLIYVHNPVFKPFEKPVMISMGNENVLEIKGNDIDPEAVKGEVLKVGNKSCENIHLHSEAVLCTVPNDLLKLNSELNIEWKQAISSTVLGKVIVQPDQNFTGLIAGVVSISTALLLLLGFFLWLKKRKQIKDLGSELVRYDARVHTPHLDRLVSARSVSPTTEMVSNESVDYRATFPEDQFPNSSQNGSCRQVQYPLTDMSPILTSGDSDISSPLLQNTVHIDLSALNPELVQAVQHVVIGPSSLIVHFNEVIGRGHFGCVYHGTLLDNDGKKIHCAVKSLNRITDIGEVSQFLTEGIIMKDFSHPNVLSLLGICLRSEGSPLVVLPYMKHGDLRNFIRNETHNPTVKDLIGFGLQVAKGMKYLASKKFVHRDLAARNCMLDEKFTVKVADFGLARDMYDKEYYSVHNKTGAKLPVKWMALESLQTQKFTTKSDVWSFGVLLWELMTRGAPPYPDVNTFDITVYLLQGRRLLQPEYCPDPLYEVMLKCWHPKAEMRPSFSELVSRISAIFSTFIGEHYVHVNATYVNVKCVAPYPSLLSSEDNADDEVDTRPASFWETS", "test": "In vivo MET target inhibition in S114 xenograft tumors", "design": "species or system mouse", "how_it_was_run": "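Subcutaneous tumors from S114 cells (NIH3T3-derived murine line engineered to express human MET and HGF) in nude mice. Test compound in 10 % acacia, single oral dose. Dose response read 2 h post-dose (n = 8 per dose group, 4 studies pooled); 12 mg/kg time course over 24 h. Tumor phospho-MET measured by MSD ELISA relative to vehicle group, with pharmacokinetic analysis alongside.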"}, "HT29 xenograft": {"system": "HT29 xenograft", "test": "Anti-tumor growth activity, xenograft model", "assay_type": "in vivo, mouse", "conditions": "HT29, co-express MET and MST1R, oral", "how_it_was_run": "as §1"}, "MV4-11 xenograft": {"system": "MV4-11 xenograft", "test": "Anti-tumor growth activity, xenograft model", "assay_type": "in vivo, mouse", "conditions": "MV4-11, FLT3-activating mutation, oral", "how_it_was_run": "as §2"}, "MKN45 xenograft": {"system": "MKN45 xenograft", "test": "Anti-tumor growth activity, xenograft model", "assay_type": "in vivo, mouse", "conditions": "MKN45, very high MET gene amplification, oral", "how_it_was_run": "as §1"}, "human MET kinase domain [3]": {"molecular_target": "T1, human MET kinase domain", "test": "MET kinase spin column assay", "assay_type": "biochemical", "conditions": "from Koff"}, "[4]": {"test": "Pharmacokinetics in non-human primate", "conditions": "in vivo, oral"}, "U-87MG xenograft tumors": {"system": "U-87MG xenograft tumors", "test": "Multiplexed immunofluorescence tumor tissue imaging of U-87MG xenograft tumors", "assay_type": "in vivo, mouse", "conditions": "12 mg/kg once daily, 28 days, vs vehicle", "how_it_was_run": "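Mice bearing U-87MG xenografts received test compound orally (10 % acacia) at 1.3 or 12 mg/kg once daily for 28 days, or vehicle. Tumours were then excised and fixed in Zinc-Tris. One panel stained […], CD31, Ki67 and TUNEL; the other stained Hoechst, CD31, GLUT1 and smooth muscle actin. Staining was quantified by imaging.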"}, "ALK": {"molecular_target": "ALK (Homo sapiens, UniProt Q9UM73)", "sequence (Q9UM73 19-1620)": "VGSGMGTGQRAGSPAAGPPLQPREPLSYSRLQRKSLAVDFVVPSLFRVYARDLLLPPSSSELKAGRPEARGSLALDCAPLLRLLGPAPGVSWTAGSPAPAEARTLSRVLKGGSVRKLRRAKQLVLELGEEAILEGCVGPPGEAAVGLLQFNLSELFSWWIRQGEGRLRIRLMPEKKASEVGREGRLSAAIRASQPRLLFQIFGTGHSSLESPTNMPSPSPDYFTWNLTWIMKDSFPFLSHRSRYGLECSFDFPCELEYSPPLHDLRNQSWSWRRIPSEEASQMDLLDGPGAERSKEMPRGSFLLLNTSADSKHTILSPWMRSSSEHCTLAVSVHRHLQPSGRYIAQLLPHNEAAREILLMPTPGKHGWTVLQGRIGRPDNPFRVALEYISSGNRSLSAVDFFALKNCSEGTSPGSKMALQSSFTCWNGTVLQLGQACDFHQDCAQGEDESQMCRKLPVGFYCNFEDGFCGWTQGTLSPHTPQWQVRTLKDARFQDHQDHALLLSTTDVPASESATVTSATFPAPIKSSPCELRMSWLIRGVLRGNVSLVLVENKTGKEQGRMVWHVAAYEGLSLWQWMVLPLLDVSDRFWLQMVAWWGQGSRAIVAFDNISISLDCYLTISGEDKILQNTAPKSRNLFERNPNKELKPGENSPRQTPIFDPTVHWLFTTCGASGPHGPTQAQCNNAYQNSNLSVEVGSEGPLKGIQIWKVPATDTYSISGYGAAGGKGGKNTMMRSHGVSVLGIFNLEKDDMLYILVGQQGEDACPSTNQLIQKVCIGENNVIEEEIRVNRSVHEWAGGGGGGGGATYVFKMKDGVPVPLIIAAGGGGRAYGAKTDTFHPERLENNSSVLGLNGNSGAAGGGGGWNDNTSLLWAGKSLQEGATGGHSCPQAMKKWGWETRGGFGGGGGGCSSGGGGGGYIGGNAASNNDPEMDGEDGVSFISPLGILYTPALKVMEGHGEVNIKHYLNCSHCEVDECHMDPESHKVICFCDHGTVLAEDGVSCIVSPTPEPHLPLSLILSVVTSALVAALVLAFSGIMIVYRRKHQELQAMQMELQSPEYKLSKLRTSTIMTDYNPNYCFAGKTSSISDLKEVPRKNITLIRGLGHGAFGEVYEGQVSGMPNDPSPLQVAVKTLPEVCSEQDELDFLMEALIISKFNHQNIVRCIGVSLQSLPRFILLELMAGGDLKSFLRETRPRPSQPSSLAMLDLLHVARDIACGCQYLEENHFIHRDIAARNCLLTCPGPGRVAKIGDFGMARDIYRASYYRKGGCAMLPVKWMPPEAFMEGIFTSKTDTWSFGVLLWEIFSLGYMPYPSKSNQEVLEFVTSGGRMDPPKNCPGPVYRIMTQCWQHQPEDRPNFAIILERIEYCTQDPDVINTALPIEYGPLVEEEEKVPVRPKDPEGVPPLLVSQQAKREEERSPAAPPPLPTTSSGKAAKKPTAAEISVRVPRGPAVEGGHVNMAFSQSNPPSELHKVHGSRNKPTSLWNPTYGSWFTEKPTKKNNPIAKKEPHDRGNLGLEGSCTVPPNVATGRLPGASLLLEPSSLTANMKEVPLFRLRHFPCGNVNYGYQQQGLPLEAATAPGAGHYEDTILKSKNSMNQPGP", "test": "Biochemical screening against 442 kinases"}, "[5]": {"conditions": "S114 xenograft, 2 h after dose, oral, 4 studies"}, "[6]": {"conditions": "S114 xenograft, plasma concentration, 2 h after dose"}},
  "data": [
    {"smiles": "Cc1ccc(C(=O)Nc2ccc(Oc3cc4cnn(C)c4cc3-c3cn[nH]c3)c(F)c2)c(=O)n1-c1ccc(F)cc1", "note": "[LY2801653, N-(3-fluoro-4-{[1-methyl-6-(1H-pyrazol-4-yl)-1H-indazol-5 yl]oxy}phenyl)-1-(4-fluorophenyl)-6-methyl-2-oxo-1,2-dihydropyridine-3-carboxamide]", "values": [
      {"measurement": "half-life", "setting": "Pharmacokinetics in mice", "value": 2.9, "unit": "h"},
      {"measurement": "IC50", "setting": "MV4-11 cells", "value": 4, "unit": "nM"},
      {"measurement": "effect on HGF-induced DU-145 cell scattering", "setting": "DU145 cells", "value": "completely blocked"},
      {"measurement": "anti-tumor growth effect", "setting": "U-87MG xenograft", "value": "significant anti-tumor growth effect"},
      {"measurement": "mode of inhibition", "setting": "human MET kinase domain [1]", "value": "competitive"},
      {"measurement": "tumor activity in xenograft model", "setting": "H1993 xenograft", "value": "demonstrates tumor activity"},
      {"measurement": "anti-tumor growth effect", "setting": "KP4 xenograft", "value": "significant anti-tumor growth effect"},
      {"measurement": "activity against LTK", "setting": "LTK", "value": "does not have significant activity"},
      {"measurement": "in vivo anti-tumor growth activity", "setting": "H1299 orthotopic model", "value": "in vivo anti-tumor growth activity"},
      {"measurement": "anti-tumor growth effect", "setting": "H441 xenograft", "value": "significant anti-tumor growth effect"},
      {"measurement": "p-MET inhibition in tumors by 16 h", "setting": "[2]; S114 xenograft, 12 mg/kg oral, 16 h", "value": "no p-MET inhibition was observed"},
      {"measurement": "inhibition of p-MET", "setting": "[2]; S114 xenograft, 12 mg/kg oral, at 2 h and maintained up to 8 h", "value": "Ninety-five percent"},
      {"measurement": "composite TED50 (50 % target inhibition dose)", "setting": "[2]; [5]", "value": 1.2, "unit": "mg/kg"},
      {"measurement": "composite TED90 (90 % target inhibition dose)", "setting": "[2]; [5]", "value": 7.4, "unit": "mg/kg"},
      {"measurement": "inhibition of MET phosphorylation", "setting": "[2]; S114 xenograft, 2 h post-treatment, single 50-mg/kg dose, oral", "value": 98, "unit": "%"},
      {"measurement": "TEC50 (the concentration that inhibited 50 % MET phosphorylation)", "setting": "[2]; [6]", "value": 0.2, "unit": "µM"},
      {"measurement": "TEC90 (the concentration that inhibited 90 % MET phosphorylation)", "setting": "[2]; [6]", "value": 2, "unit": "µM"},
      {"measurement": "inhibition at 12 mg/kg", "setting": "[2]; mouse, po, read-out: inhibition of p-MET", "value": 95, "unit": "%"},
      {"measurement": "tumor activity in xenograft model", "setting": "HT29 xenograft", "value": "demonstrates tumor activity"},
      {"measurement": "in vivo anti-tumor growth activity", "setting": "MV4-11 xenograft", "value": "in vivo anti-tumor growth activity"},
      {"measurement": "anti-tumor growth effect", "setting": "MKN45 xenograft", "value": "significant anti-tumor growth effect"},
      {"measurement": "half-life (t1/2)", "setting": "human MET kinase domain [3]", "value": 8.75, "unit": "h"},
      {"measurement": "half-life", "setting": "[4]", "value": 14.3, "unit": "h"},
      {"measurement": "GLUT1 expression", "setting": "U-87MG xenograft tumors", "value": "decrease in GLUT1 expression"},
      {"measurement": "apoptotic area", "setting": "U-87MG xenograft tumors", "value": "significantly reduced apoptotic area"},
      {"measurement": "pericyte coverage of vessels", "setting": "U-87MG xenograft tumors", "value": "increase in pericyte coverage of vessels"},
      {"measurement": "activity against ALK", "setting": "ALK", "value": "does not have significant activity"}
    ]}
  ]
}
